# zfTRPN1 agonist: agonists of zebrafish TRPN1 channel; HEK293 zebrafish TRPN1-YFP, Fluo-8 calcium fluorescence; 100% = response to 87 µM carbachol; activation, % at 3 µM; hit rate 0.18% among 220,000; AID 1424;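 active = activation above its plate's cutoff, the mean activation of test wells on that plate plus 3 SD, cut at about 19% in these data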;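 also: 0% = DMSO alone and 100% = 87 µM carbachol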
#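 Control set: carbachol 87 µM as high control, DMSO as low control; system: HEK293 stable line with zebrafish TRPN1-YFP; read-out: % activation versus carbachol response; detection: intracellular calcium fluorescence with Fluo-8; doses: single test compound dose, 3 µM nominal, 0.3% DMSO; schedule: dye 1 h 37 °C plus 30 min RT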
# M1 PAM parental: counter-screen for M1 PAMs: effect in parental CHO-K1 cells; activation, % at 3 µM; AID 602247; hit rate 0.02% among 360,000; ATP EC20, Fluo-8 calcium fluorescence; 0% at ATP EC20, 100% at ATP max;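 active = activation above the run cutoff, the mean activation of all test compounds plus 3 SD, cut at about 40% in these data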;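 also: peak over basal fluorescence ratio in a 140 s read after ATP addition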
# CHO-K1 Ca antag: M1 antagonist counterscreen hit in parental CHO-K1 cells. ATP-induced calcium, Fluo-8 fluorescence. inhibition, % at 3 µM. hit rate 0.6% among 360,000. AID 602250;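 active = inhibition above a per-plate cutoff, the plate's mean sample inhibition plus 3 SD, cut at about 24% in these data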;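 also: 0% = DMSO plus EC80 ATP and 100% = DMSO alone without ATP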
# CHO-K1 Ca ag: nonselective activator or artifact in parental CHO-K1 cells; Fluo-8 calcium fluorescence; scaled to maximal ATP response, vehicle zero; activation, % at 3 µM; hit rate 0.48% among 360,000; AID 602248; in the data active = activation above about 15%;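 also: untransfected CHO-K1 host cells lacking M1 receptor as counterscreen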
# TRPML3 agonist: activates the human TRPML3 channel | HEK293 TRPML3-YFP, Fluo-8 calcium fluorescence; 100% = the carbachol control signal | activation, % at 3 µM | Q8TDD5 | hit rate 0.29% among 220,000;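 active = activation above its plate's cutoff, the mean activation of the plate's test wells plus 3 SD, cut at about 12% in these data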;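 also: 0% = DMSO only wells and 100% = carbachol wells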
# Target sequence (Q8TDD5 whole entry, looked up): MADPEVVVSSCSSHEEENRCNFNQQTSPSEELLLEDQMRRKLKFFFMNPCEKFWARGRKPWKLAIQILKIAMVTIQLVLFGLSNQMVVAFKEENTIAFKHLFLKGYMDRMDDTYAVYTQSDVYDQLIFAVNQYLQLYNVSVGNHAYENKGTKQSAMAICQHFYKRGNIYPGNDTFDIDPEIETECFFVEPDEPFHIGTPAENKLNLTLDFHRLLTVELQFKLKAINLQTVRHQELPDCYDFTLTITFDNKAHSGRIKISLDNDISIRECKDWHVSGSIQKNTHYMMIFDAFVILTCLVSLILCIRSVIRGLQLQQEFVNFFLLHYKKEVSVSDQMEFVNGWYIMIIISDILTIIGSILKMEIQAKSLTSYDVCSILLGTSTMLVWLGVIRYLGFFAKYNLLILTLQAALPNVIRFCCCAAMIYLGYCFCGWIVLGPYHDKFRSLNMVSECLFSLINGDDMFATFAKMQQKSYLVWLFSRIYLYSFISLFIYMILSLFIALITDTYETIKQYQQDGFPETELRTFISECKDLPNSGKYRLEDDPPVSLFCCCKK
#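 system = HEK293 cells stably carrying human TRPML3-YFP | doses = one concentration, 3 µM nominal, 0.3% DMSO | timing = dye loading 1 h 37 °C then 30 min ambient, 125 s read | detection = Fluo-8 calcium dye fluorescence, ex 470-495, em 515-575 nm | benchmarks = high control carbachol 87 µM, low control DMSO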
# The depositor's hits bear a star; nt = not tested or not shown. In the library only some 1.2% were active in any assay of this set; here they are far more common.
SMILES,zfTRPN1 agonist,M1 PAM parental,CHO-K1 Ca antag,CHO-K1 Ca ag,TRPML3 agonist
C[C@@H]1CN([C@H](C)CO)C(=O)CCCn2nncc2CO[C@H]1CN(C)C,nt,-12,-1,0,nt
Cc1ccc(OCCCn2c(=O)sc3ccccc32)cc1,-2,-10,24*,-1,-1
O=S(=O)(c1ccccc1)N1CCC(O)(CSc2ccc(F)cc2)CC1,9,-11,16,18*,5
O=C1c2ccccc2CC1Sc1nnc(-c2ccncc2)o1 (centres undefined),0,-7,24*,0,1
C[C@H](CO)N1C[C@H](C)[C@H](CN(C)C(=O)Cc2cccnc2)Oc2ncc(Br)cc2C1=O,nt,-2,6,0,nt
O=C(CSc1nn(-c2ccccc2)c(=S)s1)Nn1cnnc1,1,6,-4,0,1
O=C(CSc1cc(Cl)ccc1Cl)NCC(=O)Nc1ccc(F)c(F)c1F,0,9,6,15*,0
CC1(C(=O)NCc2ccc3c(c2)OCO3)CCN1C(=O)CCc1ccc(Cl)cc1Cl (centres undefined),nt,6,-6,5,nt
COc1ccc(N2c3ccccc3CN(Cc3ccccc3)[C@@H](C)[C@H]2Cc2cccnc2)cc1,nt,-10,3,0,nt
Cc1ccc(C(=O)O)cc1NCc1ccncc1,nt,-17,4,0,nt
CC1(C)OCC(CNC(=O)c2[nH]c(C(F)(F)F)nc2-c2ccccc2)O1 (centres undefined),nt,6,10,1,nt
COc1ccc(CCN(C)C(=O)Cc2ccc(-c3ccccc3)cc2)cc1OC,nt,-26,24*,12,nt
CC1(C(=O)NS(=O)(=O)c2cccc(Cl)c2)CCN1C(=O)C1(c2ccccc2)CC1 (centres undefined),nt,5,-2,1,nt
O=C(Oc1ccccc1N1CCOCC1)c1ccccc1,-1,17,-3,1,1
Cc1c(N/N=C(\C#N)C(=O)c2ccc(Cl)cc2)c(=O)n(-c2ccccc2)n1C,4,14,8,10,3
COc1cccc(CN2CCSCC2)c1OC,nt,-26,25*,0,nt
Cc1ccc(NC(=O)Nc2nnc([C@H]3C[C@H](O)[C@@H](CO)O3)s2)cc1,nt,14,-19,0,nt
CCOC(=O)C1=CCN(S(=O)(=O)c2ccc(F)cc2)C1c1cccc(F)c1 (centres undefined),nt,-7,27*,2,nt
Cc1ccc(NC(=O)C2(C)CCN2Cc2csc3ccccc23)cc1 (centres undefined),nt,15,-4,0,nt
N#C/C(=C/c1ccc(N2CCOCC2)o1)c1nc2ccccc2[nH]1,2,-10,15,19*,1
Cc1ccc(C(=O)NC(=S)NNC(=O)c2cccc([N+](=O)[O-])c2)cc1,nt,19,-13,6,nt
Cc1occc1-c1nnc(SCC(=O)Nc2nc(C(C)(C)C)cs2)o1,5,-10,30*,11,4
COc1ccc(-c2cc(NC(C)=O)c3ncc(-c4ccccc4)n3c2)c(OC)c1,nt,5,-5,2,nt
O=C(NNC(=S)NC(=O)c1ccco1)c1ccc(F)cc1,4,20,1,24*,4
O=C(Nc1ccccc1)Nc1ccc2nnsc2c1,18,-11,25*,18*,8
O=C(CSc1nnnn1C1CC2CCC1C2)Nc1ccnc2ccccc12 (centres undefined),13,2,37*,13,5
COc1cc(NC(=O)c2ccccc2)c(OC)cc1NC(=O)CN1CCCCC1,0,-6,26*,0,0
O=C(CCNS(=O)(=O)c1ccc(Br)s1)NCc1ccc(F)cc1,-1,-16,29*,0,0
COc1ccc(C(CCNCc2ccc(OC(C)C)cc2)c2ccccc2OC)cc1 (centres undefined),nt,-4,14,18*,nt
COc1ccccc1C1N(c2cc(Cl)ccc2OC)C(=O)C2CCCN21 (centres undefined),0,-13,27*,0,0

# High-throughput results: PubChem BioAssay, The Scripps Research Institute Molecular Screening Center
